Test results from ChEMBL document CHEMBL1817635, “Ellipticines and 9-acridinylamines as inhibitors of D-alanine:D-alanine ligase” (Bioorg Med Chem, 2011).
Values after ≈ are worked out from the molar mass of the structure shown.

Assays:
[1] = Inhibition of Escherichia coli DdlB assessed as residual activity of the enzyme assessed as orthophosphate formation after 20 mins by malachite green reagent method
Escherichia coli [2] = experiment: Antimicrobial activity against AcrAB-deficient Escherichia coli SM1411 after 18 hrs by broth microdilution method; assay type: functional; settings: SM1411, 18 h
Escherichia coli [3] = experiment: Antimicrobial activity against Escherichia coli 1411 after 18 hrs by broth microdilution method; assay type: functional; settings: Escherichia coli, 1411, 18 h
Staphylococcus aureus [4] = experiment: Antimicrobial activity against Staphylococcus aureus SH1000 after 18 hrs by broth microdilution method; assay type: functional; settings: SH1000, 18 h
Staphylococcus aureus [5] = experiment: Effect on membrane integrity in Staphylococcus aureus SH1000 at four times MIC after 10 mins by BacLight assay; assay type: functional
Escherichia coli [6] = experiment: Inhibition of Escherichia coli DdlB assessed as residual activity of the enzyme assessed as orthophosphate formation at 250 uM after 20 mins by malachite green reagent method
Method in brief: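 Purified His-tagged E. coli DdlB, diluted in 50 mM Hepes pH 7.2 with 1 mM DTT. Reaction at 37 °C in 50 mM Hepes pH 8.0, 3.25 mM MgCl2, 6.5 mM (NH4)2SO4, D-Ala, ATP and 5% DMSO. Incubated 20 min, then malachite green reagent added and A650 read after 5 min. Duplicates, with parallel testing in 0.005% Triton X-114.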

Staphylococcus aureus [7] = experiment: Antimicrobial activity against Staphylococcus aureus 8325-4 after 18 hrs by broth microdilution method; assay type: functional; settings: 8325-4, 18 h
Method in brief: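 Broth microdilution MIC following British Society for Antimicrobial Chemotherapy guidelines, run against S. aureus […] 8325-4.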

| Compound | IC50 [1] | MIC (Escherichia coli [2]) | MIC (Escherichia coli [3]) | MIC (Staphylococcus aureus [4]) | Activity (Escherichia coli [6]) | MIC (Staphylococcus aureus [7]) | Activity (Staphylococcus aureus [5]) |
| --- | --- | --- | --- | --- | --- | --- | --- |
| COc1ccc2nc3cc(Cl)ccc3c(Nc3ccc(O)c(CN(CCCl)CCCl)c3)c2c1 |  |  |  |  | 22% |  |  |
| COc1cc(NCCCNc2c3ccc(Cl)cc3nc3ccc(OC)cc23)c2ncccc2c1 | 90 µM | > 256 µg/mL | > 256 µg/mL | 256 µg/mL (≈ 541 µM) | 13% |  |  |
| CCN(CC)Cc1cc(Nc2c3ccc(Cl)cc3nc3ccc(OC)cc23)ccc1O | 320 µM | 128 µg/mL (≈ 294 µM) | 256 µg/mL (≈ 587 µM) | 128 µg/mL (≈ 294 µM) | 46% |  |  |
| C=CCc1cc(Nc2c3ccc(Cl)cc3nc3ccc(OC)cc23)cc(CN(CC)CC)c1O | 161 µM | > 256 µg/mL | > 256 µg/mL | 32 µg/mL (≈ 67.2 µM) | 27% |  | 47.7% |
| COc1ccc2nc3cc(Cl)ccc3c(Nc3ccc(O)c(CN4CCCC4)c3)c2c1 | 102 µM | 256 µg/mL (≈ 590 µM) | 256 µg/mL (≈ 590 µM) | 64 µg/mL (≈ 147 µM) | 20% |  |  |
| CCN(CC)Cc1cc(Nc2c3ccc(Cl)cc3nc3c(OC)ccc(Cl)c23)ccc1O | 119 µM | > 256 µg/mL | > 256 µg/mL | > 256 µg/mL | 40% |  |  |
| CCN(CC)Cc1cc2[nH]c3c4ccc(Cl)cc4ncc3c2cc1OC.Cl.Cl.Cl | 330 µM | > 256 µg/mL | > 256 µg/mL | > 256 µg/mL |  |  |  |
| CCCCCCCCN(CCCCCCCC)Cc1cc(Nc2c3ccc(Cl)cc3nc3ccc(OC)cc23)ccc1O |  |  |  |  | 86% |  |  |
| COc1ccc2nc3cc(Cl)ccc3c(Nc3ccc(C(O)CCN(C)C)cc3)c2c1 (configuration not stated) | 135 µM | 128 µg/mL (≈ 294 µM) | > 256 µg/mL | 256 µg/mL (≈ 587 µM) | 38% |  |  |
| COc1cc(Nc2c3ccc(Cl)cc3nc3ccc(OC)cc23)c2ncccc2c1 | 32 µM | > 256 µg/mL | > 256 µg/mL | > 256 µg/mL | 25% |  |  |
| COc1ccc2nc3cc(Cl)ccc3c(Nc3ccc(O)c(CN4CCN(C)CC4)c3)c2c1 | 162 µM | 64 µg/mL (≈ 138 µM) | > 256 µg/mL |  |  | 32 µg/mL (≈ 69.1 µM) | 48.7% |
| COc1ccc2nc3cc(Cl)ccc3c(NCCNc3c4ccc(Cl)cc4nc4ccc(OC)cc34)c2c1 |  |  |  |  | 27% |  |  |

More lines, main results first:

| IC50 [1] | MIC (Escherichia coli [2]) | MIC (Escherichia coli [3]) | MIC (Staphylococcus aureus [4]) | Activity (Escherichia coli [6]) | MIC (Staphylococcus aureus [7]) | Compound | Activity (Staphylococcus aureus [5]) |
| --- | --- | --- | --- | --- | --- | --- | --- |
| 60 µM | > 256 µg/mL | > 256 µg/mL | > 256 µg/mL |  |  | COc1ccc2[nH]c3c(C)c4ccncc4c(C)c3c2c1 |  |
| 65 µM | 8 µg/mL | 256 µg/mL | 32 µg/mL |  |  | COc1ccc2[nH]c3c(C)c4cc[n+](C)cc4c(C)c3c2c1.[I-] | 16% |
| 86 µM | 16 µg/mL (≈ 49.2 µM) | > 256 µg/mL | 16 µg/mL (≈ 49.2 µM) |  |  | Cc1c2ccncc2c(C)c2c1[nH]c1ccc(Br)cc12 | 49.6% |
| 89 µM | 4 µg/mL | 256 µg/mL | 64 µg/mL |  |  | CC(=O)[O-].COc1ccc2[nH]c3c(C)c4cc[n+](C)cc4c(C)c3c2c1 |  |
| 70 µM | 8 µg/mL (≈ 24 µM) | 32 µg/mL (≈ 96 µM) |  |  | 32 µg/mL (≈ 96 µM) | COc1ccc2c(c1)c1c(C)c3cnccc3c(C)c1n2CCCN |  |
| 103 µM | 8 µg/mL (≈ 30.3 µM) | > 256 µg/mL | 4 µg/mL (≈ 15.1 µM) |  |  | Cc1c2ccncc2c(C)c2c1[nH]c1cc(F)ccc12 | 42.8% |
| 297 µM |  |  |  |  |  | Cc1c2cnccc2c(C)c2c1c1cc(Br)ccc1n2C |  |
| 90 µM | > 256 µg/mL | > 256 µg/mL | > 256 µg/mL |  |  | Cc1c2cnccc2c(C)c2c1c1ccc(F)cc1n2C |  |
| 36 µM | 1 µg/mL | 32 µg/mL | 2 µg/mL |  |  | Cc1c2c[n+](C)ccc2c(C)c2c1c1cc(Br)ccc1n2C.[I-] | 42.4% |
| 125 µM | > 256 µg/mL | > 256 µg/mL | 8 µg/mL (≈ 29.2 µM) |  |  | CCc1cccc2c1[nH]c1c(C)c3ccncc3c(C)c12 | 34.2% |
| 184 µM |  |  |  |  |  | COc1ccc2c(c1)c1c(C)c3cnccc3c(C)c1n2C |  |
| 23 µM | 4 µg/mL | 16 µg/mL | 8 µg/mL |  |  | Cc1c2cc[n+](C)cc2c(C)c2c1[nH]c1ccc(Br)cc12.[I-] | 29.8% |
| 46 µM | 4 µg/mL | 64 µg/mL | 16 µg/mL |  |  | Cc1c2cc[n+](C)cc2c(C)c2c1[nH]c1ccccc12.[I-] | 37.3% |
| 192 µM | 8 µg/mL (≈ 30.5 µM) | 16 µg/mL (≈ 61 µM) | 8 µg/mL (≈ 30.5 µM) |  |  | Cc1c2ccncc2c(C)c2c1[nH]c1ccc(O)cc12 | 71.9% |
|  | 32 µg/mL (≈ 94.2 µM) | 128 µg/mL (≈ 377 µM) | 256 µg/mL (≈ 753 µM) |  |  | COc1cc2c(cc1CN(C)C)[nH]c1c3ccc(Cl)cc3ncc21 |  |
| 64 µM | 4 µg/mL | > 256 µg/mL | > 256 µg/mL |  |  | Cc1c2cc[n+](C)cc2c(C)c2c1[nH]c1cc(F)ccc12.[I-] |  |
| 623 µM | 32 µg/mL (≈ 87 µM) | 256 µg/mL (≈ 696 µM) | 256 µg/mL (≈ 696 µM) |  |  | CCN(CC)Cc1cc2[nH]c3c4ccc(Cl)cc4ncc3c2cc1OC |  |
